One series deals with SK-MES-1. As to the kind of experiment: Cytotoxicity against human SK-MES-1 cells assessed as inhibition of cell proliferation measured after 72 hrs by CCK-8 assay. Type of series: functional, cell-based. The note with it: SK-MES-1, 72 h. The method, boiled down:
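Cells seeded at 2×10^3 per well and grown overnight in 10% FBS medium: HCT116 in McCoy's 5A, A549 and AGS in F-12K, SK-MES-1 in DMEM. Compounds added at varied concentrations with 0.1% DMSO control, 72 h at 37 °C. 10% CCK-8 for 2 h, then A450 read. Survival = (As−Ab)/(Ac−Ab)×100%. IC50 from curve fitting.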
On the technique in general: Tetrazolium dyes change colour on reduction, which living cells bring about.

The nature of series [1]: Selectivity index, ratio of IC50 for human NCM460 cells to IC50 for human HCT-116 cells. Type of series: toxicity. The note with it: NCM460 cells and HCT-116 cells, read-out: Ratio IC50. The method, boiled down: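 The selectivity index is IC50 in NCM460 normal colonic epithelial cells (RPMI-1640, 10% FBS) divided by IC50 in HCT116. Both were measured by 72 h CCK-8 viability at 2×10^3 cells/well with A450 read-out.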

In series [2] the test system is HCT-116. Put plainly: Inhibition of cell migration in human HCT-116 cells measured after 24 hrs by crystal violet staining based fluorescent inverted microscopic analysis. It is filed as functional. The following applies: dose 0.1-0.3 µM. The method, boiled down: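 Uncoated Transwell inserts were seeded with HCT116 cells (1×10^4) in the upper chamber, with complete medium below. Treated 24 h at 37 °C, 5% CO2, with 0.1, 0.2 or 0.3 μM or 0.1% DMSO. Fixed with 4% paraformaldehyde, stained with 0.1% crystal violet, migrated cells imaged and counted. At least three replicates.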

A further series addresses Tubulin (Homo sapiens) (UniProt P68371+Q9H4B7+P0DPH7+P68366+Q13509+Q71U36+P04350+Q3ZCM7+P07437+P68363+Q9BQE3+Q6PEY2+Q13885+Q9BVA1+Q9BUF5). As to the kind of experiment: Disruption of microtubule network in human HCT-116 cells at 0.1 to 0.3 uM measured after 48 hrs by immunofluorescent staining based analysis. Type of series: cell-based. The following applies: dose 0.1-0.3 µM. The method, boiled down: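 HCT116 cells (1×10^5/well suspension) settled on glass slides overnight at 37 °C, 5% CO2. Treated 48 h with 0.1, 0.2 or 0.3 μM, or 0.1% DMSO. Fixed in 4% paraformaldehyde, permeabilised with 0.5% Triton X-100, blocked. Anti-α-tubulin (1:4000) at 4 °C overnight, then Alexa488 anti-mouse IgG 1 h. DAPI mount, confocal imaging.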

In series [3] the test system is HCT-116. Put plainly: Induction of cell cycle arrest in human HCT-116 cells assessed as accumulation of cells at G0/G1 phase at 0.1 uM measured after 24 hrs by PI/RNase staining based flow cytometry analysis (reference value: 32.88%). Type of series: functional. A general note: Flow cytometry measures light scatter and fluorescence of single cells or particles in a stream.

Series [4] deals with HCT-116. Put plainly: Induction of cell cycle arrest in human HCT-116 cells assessed as accumulation of cells at S phase at 0.3 uM measured after 24 hrs by PI/RNase staining based flow cytometry analysis (reference value: 38.29%). It is filed as functional.
The subject of series [5] is HCT-116. As to the kind of experiment: Induction of cell cycle arrest at G2/M phase in human HCT-116 cells assessed as reduction in Cdc-2 protein expression measured after 48 hrs by Western blot analysis. Type of series: functional, cell-based. The following applies: dose 0.1-0.3 µM. The method, boiled down: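 HCT116 cells given 0.1, 0.2 or 0.3 μM for 48 h, with 0.1% DMSO control. Lysates run on SDS-PAGE and blotted to PVDF. Probed with anti-Cdc2 and anti-Cyclin B1 (1:1000), β-actin as loading control, HRP secondary, and chemiluminescence. Band quantities expressed relative to control set to 1. Three independent experiments.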
(In western blotting, separated proteins are transferred to a membrane and probed.)

Series [6] relates to HCT-116. As to the kind of experiment: Induction of autophagy in human HCT-116 cells assessed as downregulation of p62 protein level measured after 24 hrs by Western blot analysis. Type of series: functional, cell-based. The following applies: dose 0.1-0.3 µM. The method, boiled down:
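HCT116 cells exposed for 24 h to 0.1, 0.2 or 0.3 μM. Lysed on ice and protein measured by BCA. […] Milk-blocked, probed with anti-LC3A/B or anti-phospho-SQSTM1/p62 (1:1000) plus β-actin, then HRP anti-rabbit and chemiluminescence. Bands normalised to control set to 1. Three independent experiments.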

In series [7] the test system is A549. As to the kind of experiment: Induction of cell cycle arrest in human A549 cells assessed as accumulation of cells at G0/G1 phase at 0.2 uM measured after 24 hrs by PI/RNase staining based analysis (reference value: 41.91%). It is filed as functional.
Series [8] concerns A549. Put plainly: Induction of cell cycle arrest in human A549 cells assessed as accumulation of cells at S phase at 0.2 uM measured after 24 hrs by PI/RNase staining based analysis (reference value: 24.95%). It is filed as functional.
Series [9] deals with A549. Put plainly: Induction of cell cycle arrest in human A549 cells assessed as accumulation of cells at G2/M phase at 0.2 uM measured after 24 hrs by PI/RNase staining based analysis (reference value: 10.22%). Type of series: functional.
The test system of series [10] is A549. As to the kind of experiment: Induction of cell cycle arrest in human A549 cells assessed as accumulation of cells at G2/M phase at 0.3 uM measured after 24 hrs by PI/RNase staining based analysis (reference value: 10.22%). Type of series: functional.
In series [11] the test system is A549. Put plainly: Induction of apoptosis in human A549 cells assessed as early apoptotic cells at 0.1 uM measured after 24 hrs by Annexin V-APC/PI staining based flow cytometry analysis (reference value: 1.73%). It is filed as functional.
Series [12] has as its system A549. As to the kind of experiment: Induction of apoptosis in human A549 cells assessed as late apoptotic cells at 0.1 uM measured after 24 hrs by Annexin V-APC/PI staining based flow cytometry analysis (reference value: 0.86%). It is filed as functional.
The subject of series [13] is A549. Put plainly: Induction of apoptosis in human A549 cells assessed as late apoptotic cells at 0.2 uM measured after 24 hrs by Annexin V-APC/PI staining based flow cytometry analysis (reference value: 0.86%). It is filed as functional.
For series [14], the system named is A549. As to the kind of experiment: Induction of apoptosis in human A549 cells assessed as live cells at 0.3 uM measured after 24 hrs by Annexin V-APC/PI staining based flow cytometry analysis (reference value: 96.91%). Type of series: functional.
For series [15], the system named is A549. As to the kind of experiment: Induction of apoptosis in human A549 cells assessed as dead cells at 0.3 uM measured after 24 hrs by Annexin V-APC/PI staining based flow cytometry analysis (reference value: 0.50%). Type of series: functional.
For series [16], the system named is HCT-116. As to the kind of experiment: Antitumor activity against human HCT-116 cells xenografted in female BALB/c nude mouse assessed as tumor growth inhibition at 40 mg/kg, ip administered every 2 days for 20 days by vernier caliper relative to control. It is filed as functional. The following applies: HCT-116, 480 h, time 20 day, read-out: TGI. The method, boiled down:
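HCT116 cells (5×10^7/0.2 mL/mouse) injected subcutaneously beside the right forelimb of 5-week-old female BALB/c nude mice. At 100 mm³ tumour volume, mice randomised by weight and tumour size into four groups of ten. Saline vehicle control ip. Dosing for 20 days, then euthanasia and tumour weighing. Caliper diameters used; volume = W²×L/2.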

A short description of series [17]: Toxicity in female BALB/c nude mouse xenografted with human HCT-116 cells assessed as adverse effects at 20 to 40 mg/kg, ip administered every 2 days for 20 days. It is filed as organism-based. The following applies: in vivo, 480 h, dose 20-40 mg/kg, time 20 day. The method, boiled down: (§1)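 Female BALB/c nude mice, 5 weeks old, bearing subcutaneous HCT116 xenografts (started at 100 mm³), randomised into groups of ten. Saline-injected ip controls. Body weight monitored throughout the 20-day intraperitoneal treatment.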

Series [18] can be described thus: Toxicity in female BALB/c nude mouse xenografted with human HCT-116 cells assessed as reduction in body weight at 20 to 40 mg/kg, ip administered every 2 days for 20 days. Type of series: organism-based. The following applies: in vivo, 480 h, dose 20-40 mg/kg, time 20 day. The gist of the method:
as §1

By IC50 is commonly meant the concentration that inhibits the measured activity by half.

Molecules are shown by their SMILES. Calls of active or inactive are those of the source. The calls are words filed in the database; no cut-off is given here.

Turning to `COc1ccc(/C=C(/C(=O)N2CCN(c3ccc(C)cc3)CC2)c2cc(OC)c(OC)c(OC)c2)cc1O`, the IC50 in the series with SK-MES-1 came to 0.423 µM. The selectivity ratio in series [1] came to 4.8. In the series on HCT-116 [2], the inhibition entry was “Dose-Dependent Effect”. Besides, on Tubulin (Homo sapiens), the outcome was Active. The Activity in the series on HCT-116 [3] was 34.26%; with HCT-116 [4], 6.31%; with HCT-116 [5], “Dose-Dependent Effect”; in the series on HCT-116 [6] it was “Dose-Dependent Effect”; with A549 [7], 77.73%; with A549 [8], 13.76%. Also, the Activity in the series with A549 [9] is 8.51%; in the series with A549 [10], 5.65%; in the series with A549 [11], 10.34%; in the series on A549 [12], 2.78%; in the series with A549 [13], 4.72%; in the series with A549 [14] it was 68.79%. Besides, the Activity is listed as 1.25% in the series on A549 [15], “Non-Toxic” in series [17] and “Non-Toxic” in series [18]. In the series with HCT-116 [16], the inhibition in vivo at 40 mg/kg was determined as 12.7%.

(Values after ChEMBL document CHEMBL5500387, “Design, synthesis of combretastatin A-4 piperazine derivatives as potential antitumor agents by inhibiting tubulin polymerization and inducing autophagy in HCT116 cells” (Eur J Med Chem, 2024).)
